This is an account of results in PMC6432629 (The Prostate, 2016).

Like-named read-outs stand apart in the source and are kept apart here. Numbered stars: 1 amine (or outer) side, 2 acyl side, 3 side chain; on linkers, the order of the positions; unused ones are H or OH. Square brackets hold non-standard residues; d marks the D form. Peptide text beside a SMILES is read from it. * marks the point of attachment. Emetine(N2') = CC[C@H]1CN2CCc3cc(OC)c(OC)cc3[C@@H]2C[C@@H]1C[C@@H]1c2cc(OC)c(OC)cc2CCN1*; PABC = O=C(OCc1ccc(N[*:1])cc1)[*:2]

One series concerns PC3. In words: MTT cell proliferation. The conditions noted are these: for cytotoxicity / IC50 compared with emetine, PC3 (in words): media with 10% FBS.
The next series addresses T1, FAP (Homo sapiens, UniProt Q12884).
T1 sequence (Q12884 27-760 limits assumed): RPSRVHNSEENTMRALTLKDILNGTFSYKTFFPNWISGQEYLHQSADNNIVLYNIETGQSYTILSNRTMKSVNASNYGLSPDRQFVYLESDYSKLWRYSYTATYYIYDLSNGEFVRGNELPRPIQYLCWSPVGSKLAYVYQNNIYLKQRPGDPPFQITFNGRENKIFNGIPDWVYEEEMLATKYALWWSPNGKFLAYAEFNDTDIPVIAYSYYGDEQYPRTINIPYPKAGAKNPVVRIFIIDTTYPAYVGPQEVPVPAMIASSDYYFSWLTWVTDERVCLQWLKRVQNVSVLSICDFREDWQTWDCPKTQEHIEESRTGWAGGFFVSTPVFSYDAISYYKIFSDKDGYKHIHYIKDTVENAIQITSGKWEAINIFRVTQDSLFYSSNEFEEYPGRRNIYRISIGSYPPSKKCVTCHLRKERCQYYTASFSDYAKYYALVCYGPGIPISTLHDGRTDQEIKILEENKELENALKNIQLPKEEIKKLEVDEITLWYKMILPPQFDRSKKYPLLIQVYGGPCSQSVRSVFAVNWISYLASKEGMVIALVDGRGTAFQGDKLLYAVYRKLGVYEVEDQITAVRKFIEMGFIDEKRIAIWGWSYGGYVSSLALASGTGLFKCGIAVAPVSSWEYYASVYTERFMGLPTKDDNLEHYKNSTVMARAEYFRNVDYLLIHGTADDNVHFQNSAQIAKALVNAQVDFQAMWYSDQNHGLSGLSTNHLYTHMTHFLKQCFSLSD
The experiment in a line: FAP-mediated hydrolysis of prodrugs ex vivo. As to conditions: 37°C. The format is in vitro ADME.

A further series relates to LNCaP. The experiment in a line: MTT cell proliferation. The conditions noted are these: for cytotoxicity / IC50 compared with emetine, LNCaP (in words): media with 10% FBS.
Series [1] can be described thus: Hydrolysis of prodrugs in media with 10% FBS. The conditions noted are these: 37°C. The format is in vitro ADME, bovine.
Series [2] is described as follows: Stability in serum free media. It is filed as in vitro ADME. The conditions noted are these: 37°C, 72 hr incubation.
The target of series [3] is DPPIV (human recombinant CD26) (Homo sapiens, UniProt P27487). The experiment in a line: DPPIV-mediated hydrolysis of prodrugs ex vivo. It is filed as in vitro ADME. As to conditions: 10 at 500 μM (Fig. 3 legend: 200 μM), DPPIV 30 nM, 37°C, 2 hr.
The test system of another series is PrEC cells. The experiment in a line: Cytotoxicity in normal prostatic epithelial cells in serum free media. The conditions noted are these: for cytotoxicity to PrEC at 100 nM and 1,000 nM (in words): keratinocyte serum free media, no FAP or DPPIV; for IC50: read-out: calculated IC50 in the PrEC cell lines.
The subject of the next series is MCF-7. In words: MTT cell proliferation. The conditions noted are these: for cytotoxicity / IC50 compared with emetine, MCF-7 (in words): media with 10% FBS; for IC50: read-out: IC50 (nM) MCF-7.
The nature of series [4]: Stability of prodrug 11 in human plasma. It is filed as in vitro ADME. As to conditions: human plasma (EDTA), 400 μM, 37°C, 24 hr, methanol precipitation, HPLC and MS. A digest of the protocol: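 Compound from 10 mM DMSO stock was added to EDTA-anticoagulated human plasma, with a PBS control at the same concentration. Incubated at 37°C for 24 hr. At time points, 100 μl aliquots received 200 μl cold methanol, sat on ice 10 min, and were centrifuged at 13,000 rpm for 6 min. Supernatant analysed by HPLC and mass spectrometry.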

Another series relates to MDA-MB-231. The experiment in a line: MTT cell proliferation. The format is cell-based, human. The conditions noted are these: 3-day exposure, media with 10% FBS.
In a further series the test system is FAP and DPPIV. In words: Tandem hydrolysis by mixture of purified FAP and DPPIV. It is filed as in vitro ADME. As to conditions: FAP 300 nM + DPPIV 30 nM, 37°C, HPLC and MS. A digest of the protocol: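 FAP expressed in Schneider S2 cells (induced with 500 μM CuSO4) and purified from supernatant on Ni-NTA; DPPIV is human recombinant from sf9 cells. Enzymes (FAP 300 nM, DPPIV 30 nM) in 100 mM Tris, 100 mM NaCl, pH 7.8. Substrate from 10 mM DMSO stock, 250 μM final, 2.5% DMSO. Shaken at 37°C for 24 hr; time-point aliquots quenched in cold acetonitrile, then HPLC and MS.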

Series [5] concerns NCI 60 cancer cell screen. The conditions noted are these: read-out: GI50 in NCI 60 cancer cell screen; no reference given; cited from earlier work.

Chain of DPPIV (human recombinant CD26) (P27487 whole entry): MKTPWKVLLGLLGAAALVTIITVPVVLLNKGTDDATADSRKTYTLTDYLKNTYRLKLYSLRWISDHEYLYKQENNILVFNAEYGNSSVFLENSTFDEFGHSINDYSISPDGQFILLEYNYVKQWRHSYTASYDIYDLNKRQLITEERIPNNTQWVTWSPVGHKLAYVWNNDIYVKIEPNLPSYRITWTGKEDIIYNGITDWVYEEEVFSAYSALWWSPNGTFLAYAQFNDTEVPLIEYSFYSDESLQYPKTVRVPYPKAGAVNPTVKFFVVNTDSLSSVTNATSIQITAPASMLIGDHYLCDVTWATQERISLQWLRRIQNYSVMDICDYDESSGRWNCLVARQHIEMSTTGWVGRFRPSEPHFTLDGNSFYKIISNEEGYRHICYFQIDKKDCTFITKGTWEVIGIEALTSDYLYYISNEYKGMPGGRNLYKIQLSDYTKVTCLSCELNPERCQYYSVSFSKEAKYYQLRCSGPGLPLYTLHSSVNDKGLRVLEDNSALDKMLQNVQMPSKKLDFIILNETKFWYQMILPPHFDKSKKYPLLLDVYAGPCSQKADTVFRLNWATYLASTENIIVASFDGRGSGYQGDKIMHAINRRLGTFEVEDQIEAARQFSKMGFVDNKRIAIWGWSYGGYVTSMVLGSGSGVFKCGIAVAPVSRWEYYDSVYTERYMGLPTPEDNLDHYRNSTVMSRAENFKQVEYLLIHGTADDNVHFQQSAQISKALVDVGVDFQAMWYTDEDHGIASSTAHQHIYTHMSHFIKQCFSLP

The IC50 is the midpoint of a concentration-inhibition curve. Take `CC[C@H]1CN2CCc3cc(OC)c(OC)cc3[C@@H]2C[C@@H]1C[C@@H]1c2cc(OC)c(OC)cc2CCN1C(=O)OCc1ccc(NC(=O)[C@@H]2CCCN2C(=O)[C@H](C)N)cc1` [Compound 10, Ala-Pro-PABC-Emetine]: in the series on PC3 (3-day exposure), the “cytotoxicity / IC50 compared with emetine, PC3 (in words)” value is recorded as “cytotoxicity comparable to that of emetine”. The IC50 with PC3 (read-out: IC50 (nM) PC3, Table II, 3-day exposure, media containing 10% FBS, MTT) was found to be 37.2 ± 1.6 nM; with LNCaP (read-out: IC50 (nM) LNCaP, Table II, 3-day exposure, media containing 10% FBS, MTT), 38.2 ± 1 nM; with MCF-7 (Table II, 3-day exposure, media containing 10% FBS, MTT), 38.4 ± 1.2 nM. In the series with FAP (purified recombinant FAP 300 nM, 24 hr), the “% conversion to emetine by FAP, 24 hr” value is 36%. Further, the “cytotoxicity / IC50 compared with emetine, LNCaP (in words)” value in the series on LNCaP (3-day exposure) was “cytotoxicity comparable to that of emetine”. In [1] (10% FBS media, 2 hr), the “% conversion to emetine in 10% FBS, 2 hr” value came out at 10%. In [1] (RPMI media with 10% FBS, 500 μM compound, 1% DMSO, 24 hr, HPLC and MS), the “% emetine released, 10% FBS” value worked out at 78%. The “stability in serum free media” value in [2] is on record as “completely stable”. In series [3], the “% conversion to emetine by purified DPPIV, 2 hr” value came out at 88%. In the series with PrEC cells (100 nM, 1-3 days exposure, serum free media lacking FAP and DPPIV), the “cytotoxicity to PrEC (in words)” value was “no observable cytotoxicity”. The “cytotoxicity / IC50 compared with emetine, MCF-7 (in words)” value in the series with MCF-7 (3-day exposure) is on record as “cytotoxicity comparable to that of emetine”.

With `CC[C@H]1CN2CCc3cc(OC)c(OC)cc3[C@@H]2C[C@@H]1C[C@@H]1c2cc(OC)c(OC)cc2CCN1C(=O)OCc1ccc(NC(=O)[C@@H]2CCCN2C(=O)[C@H](C)NC(=O)[C@@H]2CCCN2C(=O)CNC(=O)[C@H](C)NC(=O)[C@@H]2CCCN2C(=O)CNC(=O)[C@H](CO)NC(=O)[C@H](C)NC(C)=O)cc1` [Compound 11] (Ac-ASGPAGPAP[PABC]-{Emetine(N2')}), the “cytotoxicity / IC50 compared with emetine, PC3 (in words)” value in the series with PC3 (3-day exposure) was “identical to that for emetine”. In addition, the “cleavage by recombinant purified FAP (in words)” value in the series with FAP (purified FAP 300 nM, up to 24 hr) is “progressively cleaved to the intermediate (precursor) 10”. Further, the “cytotoxicity / IC50 compared with emetine, LNCaP (in words)” value with LNCaP (3-day exposure) is given as “identical to that for emetine”. In addition, in series [4], the “precursor 10 or emetine detected after incubation in human plasma” value is given as “No detectable amount”. The “IC50 compared with emetine, MDA-MB-231 (in words)” value with MDA-MB-231 is “identical to that for emetine”. Further, in the series on FAP and DPPIV (2 hr), the “% emetine formed from 11, 2 hr” value came out at 22% and the “% precursor 10 formed from 11, 2 hr” value was determined as 56%. Further, in the series with FAP and DPPIV (4 hr), the “% emetine formed from 11, 4 hr” value is reported as 36% and the “% precursor 10 formed from 11, 4 hr” value is listed as 58%. Besides, the “% precursor 10 in solution, 24 hr” value with FAP and DPPIV (24 hr) turned out to be 25%. Also, the “cytotoxicity to PrEC at 100 nM and 1,000 nM (in words)” value in the series on PrEC cells (3-day exposure) is “not cytotoxic”. Further, the IC50 with PrEC cells (3-day exposure, expanded dose range, serum free media, absence of FAP and DPPIV) is 7730 nM. Moreover, in the series with PrEC cells (serum free media, absence of FAP and DPPIV), the “fold less cytotoxic than emetine in PrEC” value was “more than 200 fold”. For the same compound, the “cytotoxicity / IC50 compared with emetine, MCF-7 (in words)” value in the series with MCF-7 (3-day exposure) is recorded as “identical to that for emetine”.

As a reminder, the GI50 is the concentration that inhibits growth by half. For the compound `CC[C@H]1CN2CCc3cc(OC)c(OC)cc3[C@@H]2C[C@@H]1C[C@H]1NCCc2cc(OC)c(OC)cc21` [Emetine, emetine], the IC50 was 29.4 ± 3.2 nM in the series with PC3 (Homo sapiens, PC-3, 120 h, read-out: PC3 [IC50 (nM)]); 31.6 ± 2.4 nM in the series on LNCaP (Homo sapiens, LNCaP, 120 h, read-out: LNCaP [IC50 (nM)]); 35.7 nM in the series on PrEC cells (Homo sapiens, PrEC, 72 h); 35.8 ± 1.6 nM in the series on MCF-7 (Homo sapiens, MCF7, 72 h). The “percentage of viable cells relative to control, day 1” value in the series on PrEC cells (100 nM, PrEC in serum free media lacking FAP and DPPIV, day 1) amounted to 80%. The “percentage of viable cells relative to control, day 2” value in the series with PrEC cells (100 nM, PrEC in serum free media lacking FAP and DPPIV, day 2) is on record as 50%. Besides, in the series with PrEC cells (100 nM, PrEC in serum free media lacking FAP and DPPIV, day 3), the “percentage of viable cells relative to control, day 3” value was 10%. Moreover, in the series on PrEC cells (3-day exposure), the “cytotoxicity to PrEC at 100 nM and 1,000 nM (in words)” value is “highly cytotoxic”. Also, the GI50 in series [5] was 27 nM.
